AP complement – alternative pathway complement inhibition, orthogonal assay | Human serum alternative complement pathway, LPS-coated ELISA, C3 deposition; tested in compound mixtures | actives 0.08% (n = 62,000) | inhibition, % at 5 µM | AID 1235;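 active means inhibition above 30% in each of the two pooled mixtures holding the compound, so the lower value exceeds 30%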;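 further: 0% = serum in Mg-EGTA without compound and 100% = EDTA serum blank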
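Test system: human serum alternative complement pathway, C3 deposition on LPS-coated wells; also added: Plate-bound LPS; doses: 5 µM per compound in ten-compound mixtures; schedule: 1 h at 37 °C; detection: Anti-C3 ELISA, OD 450 nm; evaluation: percent inhibition of C3 deposition onto LPS; repeats: two pool placements per compound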
DAT uptake mod – changed human dopamine transporter uptake under cocaine IC80. Q01959. LLC-PK1 hDAT cells, [14C]-dopamine uptake with cocaine IC80; actives deviate in either direction. B-score at 10 µM. actives 1.3% (n = 110,000);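 active means Z score or B-score, a plate-position-corrected score, falls beyond the plate's 99.7% confidence bounds, in either direction; inactive means both scores lie inside the 99.7% bounds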;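 further: scored against the spread of the other compound wells on the same plate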
Target sequence (Q01959 whole entry, looked up): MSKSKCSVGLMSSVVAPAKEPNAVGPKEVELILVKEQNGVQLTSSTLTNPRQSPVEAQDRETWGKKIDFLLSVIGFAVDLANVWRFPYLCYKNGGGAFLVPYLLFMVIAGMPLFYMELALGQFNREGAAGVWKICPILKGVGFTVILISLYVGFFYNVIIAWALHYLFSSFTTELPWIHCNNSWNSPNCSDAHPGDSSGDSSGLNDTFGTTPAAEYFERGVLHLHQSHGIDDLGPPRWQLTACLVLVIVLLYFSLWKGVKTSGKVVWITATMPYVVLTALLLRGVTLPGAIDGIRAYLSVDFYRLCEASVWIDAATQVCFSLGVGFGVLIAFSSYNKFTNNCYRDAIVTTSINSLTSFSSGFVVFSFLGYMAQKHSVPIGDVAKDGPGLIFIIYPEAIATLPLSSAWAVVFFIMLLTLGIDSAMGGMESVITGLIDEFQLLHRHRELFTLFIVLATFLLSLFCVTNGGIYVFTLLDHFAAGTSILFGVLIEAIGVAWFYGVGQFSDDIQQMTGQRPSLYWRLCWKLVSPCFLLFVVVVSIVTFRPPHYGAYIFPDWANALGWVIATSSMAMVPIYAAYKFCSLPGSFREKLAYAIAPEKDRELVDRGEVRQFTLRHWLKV
D1 mod – allosteric modulators of human D1 dopamine receptor | HEK293 D1, CRE-luciferase, dopamine EC30 potentiation; actives deviate in either direction | B-score at 10 µM | actives 5.9% (n = 58,000);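 active means luminescence count or its row- and column-corrected plate score outside the 99.7% band of the plate's sample wells, on either side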
HEK293 NFkB inh – inhibitors of the PMA/ionomycin-induced NF-kB reporter in HEK293 cells | HEK-293 NF-kB luciferase reporter, luminescence | inhibition, % at 3 µM | actives 0.21% (n = 62,000) | AID 465;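 active means inhibition above the mean of all tested compounds plus 3 SD, cut at about 40% in these data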;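 further: 0% = stimulated DMSO wells and 100% = 10 µM reference inhibitor 5653914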
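System – HEK-293 cells with stable firefly luciferase reporter driven by four HIV NF-kB elements · Doses – one dose, 3 µM · Schedule – 1 h compound pre-incubation, 16 h PMA/ionomycin at 37 °C · Technique – luminescence from luciferase substrate reagent · Measure – percent inhibition normalized per plate to DMSO and reference-inhibitor controls · Replicates – tested once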
E coli RNAP – inhibitors of Escherichia coli RNA polymerase; E. coli RNA polymerase, fluorescence transcription assay; inhibition, %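 (tested at 10 µM)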; actives 0.2% (n = 62,000); in the data active means inhibition above about 20%;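 further: 0% = enzyme without compound and 100% = no enzyme blank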
Numbers without * were called inactive; / = no result given; ! = a repeat was not active. Many of the other results were omitted from the sample, so hits are more common in it than they were.

SMILES	AP complement	DAT uptake mod	D1 mod	HEK293 NFkB inh	E coli RNAP
COc1ccc(OC)c(NC(=O)Cn2cc(C#N)c3cc(Br)ccc32)c1	12	-0.53	-0.24	17	3
Cc1ccc(-c2nn3c(C)nnc3c3ccccc23)cc1S(=O)(=O)N1CCN(CCO)CC1	17	-2.6	0.25	18	/
Cc1cc(=O)n2nc(-c3ccccc3)sc2n1	20	-2.7*	-0.8	-4	6
Clc1ccc(N2CCN(c3ncnc4c3oc3ccccc34)CC2)cc1	5	-0.81	-0.24	8	4
COc1ccc(C(=O)Nn2c(SCC(=O)NCC3CCCO3)nc3ccccc3c2=O)cc1 (stereo unspecified)	1	-8.4*	-5.4*	21	10
CCOC(=O)c1c(C)c(C(=O)Nc2ccccc2)c(C)n1CC	6	/	1.1	15	5
CC1CCCC(C)N1C(=O)Cn1cc(/C=C2/C(=O)Nc3ccccc32)c2ccccc21 (stereo unspecified)	/	1.8	/	/	/
Cc1ccc(-c2csc3nnc(SCC(=O)N4CCN(Cc5ccccc5)CC4)n23)cc1	2	-0.051	0.14	-2	3
CC(C)OCCCNc1nc2c([nH]1)c(=O)n(C)c(=O)n2C	2	-0.89	-0.17	-8	5
Cc1ccc(N2CC(C(=O)Nc3nccs3)CC2=O)cc1 (stereo unspecified)	11	0.037	-7.4*	13	-5
COCCNc1nc(C(C)(C)C)nc2c1nnn2Cc1ccccc1Cl	8	0.57	0.29	-3	6
CC(C)N(C=O)C1(C(=O)NC2CCCCC2)CCCCC1	11	0.93	-3.3*	6	7
C[C@@H]1CC[C@@]2(O[C@@H](CCO)C[C@H](O)[C@H]2O)O1	/	0.12	/	/	/
Cc1csc(SCC(=O)c2c(N)n(CC(C)C)c(=O)n(C)c2=O)n1	/	0.36	/	/	/
CC(=O)Nc1ccc(S(=O)(=O)NCc2ccc(C(=O)NC(C)c3ccccc3)cc2)cc1 (stereo unspecified)	/	1.1	/	/	/
CC(=O)c1sc(NC(=O)c2ccccc2F)nc1C	17	0.16	-5.1*	-65	4
O=C(c1ccco1)N1CCN(C(=O)c2ccc(COc3ccc4c(c3)CCC4)o2)CC1	/	3.7*	/	/	/
CCOc1ccc(N2C(=O)CC(n3nc(C)cc3C)C2=O)cc1 (stereo unspecified)	12	0.25	0.44	18	3
CCN1CCN(Cc2ccc(NC(=O)Nc3ccccc3Cl)cc2)CC1	-8	0.041	-3.3*	-22	6
CC1CN(S(=O)(=O)c2cccc(C(=O)OCc3cc(=O)oc4cc(O)ccc34)c2)CC(C)O1 (stereo unspecified)	8	-0.24	-4.3*	13	-12
COc1ccc(-c2cc(-c3ccccc3)nc(N3CCCC3)n2)cc1OC	-11	0.032	-8.7*	5	/
CC(C)Oc1ccc(C(=O)NC2(C(F)(F)F)N=C3SCCN3C2=O)cc1 (stereo unspecified)	/	0.5	/	/	/
CCOC(=O)C1CCN(CC(=O)Nc2c(C(=O)OC)[nH]c3ccccc23)CC1	6	-8.2*	-0.66	1	5
CCC1CCCCN1CCCNC(=O)c1cn(CC(C)C)c(=O)c2cc(OC)c(OC)cc12 (stereo unspecified)	10	-7.2*	-0.52	5	3
Cc1ccc(-c2nnc(CSc3nc(C(C)C)nc4sc(C)c(C)c34)o2)cc1	/	0.43	/	/	/
SMILES	AP complement	DAT uptake mod	D1 mod	HEK293 NFkB inh	E coli RNAP
O=C(NCc1ccco1)c1ccc2c(=O)n(Cc3ccco3)c(SCC(=O)N3CCCC3)nc2c1	19	2.2*	0.23	19	0
Cc1sc2c(=O)n3c(nc2c1C(=O)NC1CCCCC1)CCCCC3	/	2.2	/	/	/
O=C(Nc1cnc2ccccc2c1)c1ccco1	/	-0.29	-4.5*	-17	/
COC(=O)c1ccc2c(=O)n(CCCCCC(=O)N3CCN(c4ccccc4)CC3)c(=O)[nH]c2c1	22	-8.3*!	-0.69	13	3
O=C1CC(N2CCN(c3cccc(C(F)(F)F)c3)CC2)C(=O)N1c1ccccc1F (stereo unspecified)	15	3.2*	-0.94	14	-1
CCC1(C)C2(C#N)C(N)=NC(OC)(OC)C12C#N (stereo unspecified)	32*	0.079	0.24	/	/
CN(CC1CCCO1)S(=O)(=O)c1ccc(C(=O)Nc2nc3cc4c(cc3s2)OCO4)cc1 (stereo unspecified)	7	/	-4.4*	18	0
COc1ccc(Nc2ccc3c(c2)=NC2(CCCCC2)[N+]=3[O-])cc1	-19	0.53	-2.7*	/	2
CCn1c(SCC(=O)Nc2ccc(C(=O)OC)cc2)nnc1-c1cccs1	13	-1	-0.21	11	12
Cc1nn(C)cc1CN(C)C(=O)c1nn2c(c1Cl)NC(c1cccs1)CC2C(F)(F)F (stereo unspecified)	1	3.5*	-0.58	-6	5
CC(C)OC(=O)CSc1nnc(-c2ccco2)n1N	3	/	-3.1*	2	6
CCCC(=O)c1cc(F)c(N2CCN(S(=O)(=O)c3ccccc3)CC2)cc1C	6	-0.005	-0.51	/	3
CCN(CC)CCNC(=O)CS(=O)Cc1nc(-c2ccc(C)cc2)oc1C (stereo unspecified)	17	-1	-0.24	19	1
N#CCC(CNc1ncc(C(F)(F)F)cc1Cl)OC(=O)c1cccc([N+](=O)[O-])c1 (stereo unspecified)	/	1.4	/	/	/
N#Cc1c(C(F)(F)F)cc(-c2cccc(Cl)c2)[nH]c1=O	/	-0.94	/	/	/
O=[N+]([O-])c1cc(-c2csc(NC(CO)c3nc4ccccc4n3CCOCCO)n2)ccc1Cl (stereo unspecified)	/	1	/	/	/
Cc1cccc(Cn2c(=O)c3c(nc4n3CCCN4Cc3ccccc3)n(C)c2=O)c1	1	3*	0.63	22	2
Cc1cc(Br)cc(C)c1NC(=S)NC(=O)CC(C)C	/	-8*	/	/	/
O=C(NC(NC(=S)Nc1ccccc1C(=O)O)C(Cl)(Cl)Cl)c1cccc([N+](=O)[O-])c1 (stereo unspecified)	/	-7.4*	/	/	/
CCOC(=O)c1ccc(NC(=O)Nc2c(C)nn(C)c2C)cc1	7	0.59	-0.12	-3	11
O=C(NC1CCN(Cc2ccccc2)CC1)C1COc2ccccc2O1 (stereo unspecified)	4	-0.013	-3.9*	-6	5
NC(=O)CSc1nnc(-c2ccco2)n1N	/	-0.47	/	/	/
COc1ccc(-c2noc(CSc3nc(N)c(-c4ccccc4)c(=O)[nH]3)n2)cc1	3	1.5	2.6	10	8
O=C1c2ccccc2S(=O)(=O)N1Cc1nc2ccccc2s1	11	1.1	/	24	2
O=C(CC1Nc2ccccc2NC1=O)NC1CCCCC1 (stereo unspecified)	6	/	-0.031	-12	5
SMILES	AP complement	DAT uptake mod	D1 mod	HEK293 NFkB inh	E coli RNAP
CCN(CC)S(=O)(=O)c1csc(C(=O)NCc2ccccc2)c1	13	2.6*	/	8	7
C[C@@H](O)C1NC(=O)[C@H](CCCCN)NC(=O)c2cc([N+](=O)[O-])cc(I)c2OCC[C@@H](C(N)=O)NC1=O (stereo partly specified)	/	0.014	/	/	/
CCN1CCCC1CNC(=O)CSc1cc(=O)n(CC)c2ccccc12 (stereo unspecified)	10	-0.7	-0.84	22	2
Cn1c(=O)c(NCCc2ccccc2)c2c3c(cccc31)C(=O)c1ccccc1-2	/	2.1	/	/	/
O=c1c2cc(N3CCOCC3)ccc2[nH]c(=S)n1CCCN1CCN(c2ccccc2F)CC1	8	-0.32	-6.7*	6	4
c1ccc(-c2noc(-c3cccnc3)n2)nc1	-2	0.008	-4.1*	-11	6
CCOC(=O)C1=C(C)NC(C)=C(C(=O)OCC)C1C(=O)OCC(=O)N1CCc2ccccc21	15	1.5	-0.15	24	-3
Cc1ccc(C)c(N2CCN(C(=O)CC3Sc4ccccc4NC3=O)CC2)c1 (stereo unspecified)	13	3.4*	0.71	9	6

Compound activity: PubChem BioAssay, several laboratories
